# AI-2 QS modul = modulators of Vibrio harveyi AI-2 quorum sensing system; AID 2094; activity change, % at 7.5 µM; 300,000 tested, 0.4% active; Vibrio harveyi JMH597 AI-2 luminescence/OD600 ratio, 9 h; active compounds read low; strain lacks LuxN and CqsS sensors; 0 = neutral-control median; in the data active means activity change below about -75%, passing the limit was not always enough;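 further: luminescence divided by OD600 gain over 9 h not by final OD600 alone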
# NTR1 agonist = agonists of human neurotensin receptor NTR1 | P30989 | NTR1-U2OS beta-arrestin-GFP spot imaging, agonist mode | activation, % at 20 µM | 330,000 tested, 0.17% active | AID 493036;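 active means activation at or above 40% of the spot to cytoplasm intensity ratio, with at least 20 cells analyzed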;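 further: 0% = DMSO without peptide and 100% = 100 nM NTR1 peptide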
# Target sequence (P30989 whole entry, looked up): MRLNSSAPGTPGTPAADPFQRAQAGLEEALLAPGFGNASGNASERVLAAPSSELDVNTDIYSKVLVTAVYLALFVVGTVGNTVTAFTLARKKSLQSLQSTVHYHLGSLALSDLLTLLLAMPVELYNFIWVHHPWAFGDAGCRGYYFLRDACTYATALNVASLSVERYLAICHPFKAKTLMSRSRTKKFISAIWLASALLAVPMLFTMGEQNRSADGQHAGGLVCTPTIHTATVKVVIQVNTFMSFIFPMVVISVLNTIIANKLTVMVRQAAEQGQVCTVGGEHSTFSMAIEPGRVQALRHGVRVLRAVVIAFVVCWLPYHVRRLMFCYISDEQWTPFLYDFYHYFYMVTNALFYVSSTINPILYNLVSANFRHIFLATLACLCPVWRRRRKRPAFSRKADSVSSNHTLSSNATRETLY
# MC4R antagonist = human MC4R antagonism in cAMP assay; 360,000 tested, 0.48% active; MC4R-expressing cells, MTII-stimulated cAMP, LANCE TR-FRET; AID 540295; inhibition, % at 6.5 µM; P32245;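 active means inhibition above its plate's cutoff, the mean of tested wells on that plate plus 3 SD, cut at about 29% in these data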;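 further: 0% = Melanotan II alone and 100% = Melanotan II plus saturating MCL0020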
#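 Material: human MC4R-expressing U2OS cells. Probe or stimulus: Melanotan II challenge. Dosing: 6.5 µM single dose. Times: 30-min compound, 1-h challenge, 1-h detection, room temperature. Technique: TR-FRET with Eu-cAMP and labeled anti-cAMP, 671 nm. Replication: singlicate.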
# MC4R ag barr = human MC4R agonism via beta-arrestin; P32245; U2OS MC4R beta-arrestin complementation, luminescence; percent of melanotan II response, DMSO zero; activation, % at 8.9 µM; AID 540308; 360,000 tested, 0.98% active;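 active means activation above a per-plate cutoff, the mean activation of sample wells on that plate plus 3 SD, cut at about 8% in these data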
# JMH597 growth = retest: blocks Vibrio harveyi JMH597 growth | shares compounds with AI-2 QS modul | OD600 absorbance, 9 h; lacks LuxN and CqsS sensors | growth inhibition, % at 7.5 µM | 750 tested, 1% active;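 active means every replicate shows growth inhibition above 50%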
# BB721 lum counter = retest counter-screen: lowers luminescence of constitutive-QS Vibrio harveyi BB721; 9 h; inhibition, % at 7.5 µM; 750 tested, 95% active; shares compounds with AI-2 QS modul;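 active means inhibition above about 80% in every replicate, not just on average, limit read from the data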
# BB721 growth rt = retest Vibrio harveyi BB721 growth inhibition; shares compounds with AI-2 QS modul; OD600 absorbance, 9 h; growth inhibition, % at 7.5 µM; 750 tested, 3% active;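 active means every replicate shows growth inhibition above 50%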
# AI-2 QS JMH597 = Vibrio harveyi AI-2 signaling luminescence modulation – JMH597 strain, confirmation; shares compounds with AI-2 QS modul; Vibrio harveyi JMH597 AI-2 quorum sensing luminescence, 9 h; luxN and CqsS knockout, AI-2 only; inhibition, % at 7.5 µM; 750 tested, 97% active; AID 2736;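 active means every replicate shows more than 75% inhibition of signal versus neutral control wells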
# NTR1 ag confirm = NTR1 (human) agonism, confirmed; shares compounds with NTR1 agonist; activation, % at 20 µM; NTR1-U2OS beta-arrestin-GFP translocation imaging; 480 tested, 38% active;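 active means mean activation at 20 µM of at least 40%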;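 further: 0% = DMSO without peptide and 100% = 100 nM NTR1 peptide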
# Active calls of the source: *; · = no result shown. This is a sample that favours compounds with a hit; in the whole collection about 1.8% have one here.
SMILES,AI-2 QS modul,NTR1 agonist,MC4R antagonist,MC4R ag barr,others
CC(=O)OC1CC(OC2C(O)CC(OC3C(O)CC(OC4CCC5(C)C(CCC6C5CCC5(C)C(C7=CC(=O)OC7)CCC65O)C4)OC3C)OC2C)OC(C)C1OC1OC(CO)C(O)C(O)C1O (stereo unspecified),·,·,-4.7,33.0*,
CN1C(=O)/C(=C/c2cccn2-c2ccc3ccccc3c2)C(=O)NC1=S,22.1,46.0*,16.1,-0.8,NTR1 ag confirm=65.5*
CN(C)[C@@H]1C(=O)C(C(N)=O)=C(O)[C@@]2(O)C(=O)C3=C(O)c4c(O)cccc4[C@@](C)(O)C3C[C@@H]12 (stereo partly specified),-63.7,0.0,-0.1,-0.3,
O=C(O)c1cc[c]([Hg][Cl])cc1,·,0.4,70.2*,-2.1,
Cc1cc(C)cc(N2C(=O)NC(=O)/C(=C\c3cccn3-c3ccccc3)C2=O)c1,2.1,76.3*,15.6,-1.8,NTR1 ag confirm=67.3*
CCCNC(=O)N1[C@H]2CC[C@@H]1C(C(=O)OC)=C(c1ccc3ccccc3c1)C2,·,-1.0,0.8,-0.7,
Oc1ccc(-[n+]2c(-c3ccccc3)cc(-c3ccccc3)cc2-c2ccccc2)cc1,15.2,80.8*,3.3,3.7,NTR1 ag confirm=83.5*
CCCCOc1ccc(CCN)cc1Cl,12.9,0.3,5.3,8.3*,
CCc1ccc2nc(N3CCC(C(=O)N4CCC5(CC4)OCCO5)CC3)sc2c1,22.3,6.4,1.1,0.0,
CC(O)(CS(=O)(=O)c1cccc(C(F)(F)F)c1)C(=O)Nc1cccc(C(F)(F)F)c1 (stereo unspecified),15.9,3.4,4.3,10.0*,
Cn1c(O)c(C=NCCN2CCN(C(=O)Nc3ccccc3)CC2)c(=O)n(C)c1=O,25.3,-0.4,-8.4,0.3,
COC(=O)C1=C(c2cc3ccccc3s2)C[C@@H]2CC[C@H]1N2C(=O)NCCS(C)=O (stereo partly specified),17.1,-0.9,7.2,-2.6,
O=C1NC(=O)N(Cc2ccccc2)C(=O)/C1=C/c1cnn(-c2ccccc2)c1,34.6,46.9*,·,·,
CN1CCN(C(=O)COc2ccc(N(C)S(=O)(=O)c3ccc(F)cc3)cc2)CC1,21.7,-1.2,0.2,-2.3,
O=C1Nc2ccc(Br)cc2C(c2ccccc2Cl)=NC1O (stereo unspecified),19.0,-1.9,1.2,0.1,
O=C1NC(=O)N(Cc2ccco2)C(=O)/C1=C/c1ccc(-c2cccc([N+](=O)[O-])c2)o1,34.5,58.0*,31.0*,-0.6,
CCc1ccc(NC(=O)CN2CC(c3ccccc3)CC2=O)cc1 (stereo unspecified),-81.5*,2.2,-3.6,-2.2,JMH597 growth=20.8;BB721 lum counter=87.8*;BB721 growth rt=9.8;AI-2 QS JMH597=92.3*
CC(=O)OC1CC[C@]2(C#N)[C@H]3CC[C@]4(C)[C@H](C5C=CC(=O)O5)CCC4(O)C3CCC2(O)C1 (stereo partly specified),10.6,-0.4,14.7,14.3*,
CCOC(=O)[C@@H]1[C@H]2COc3ccc(Br)cc3[C@@H]2N2C(=O)N(c3cccc(C)c3)C(=O)[C@]12C,37.5,-2.3,2.5,-0.7,
O=C1NC(=O)N(Cc2ccccc2)C(=O)/C1=C/C=C/c1ccco1,0.5,4.5,-6.6,-0.2,
Cc1ccccc1NC(=NCCCN1CC1)Nc1ccccc1C,·,·,1.6,-0.4,
CC(O)(CS(=O)(=O)c1ccccc1)C(=O)Nc1ccc(C(F)(F)F)cc1 (stereo unspecified),11.6,0.4,3.7,1.0,
O=C(O)c1ccc(NC(=O)N2C[C@H]3C[C@@H](C2)c2cccc(=O)n2C3)cc1,21.2,1.9,3.0,-2.0,
CN(C)c1ccc(/C=C2/C(=O)NC(=O)N(Cc3ccco3)C2=O)cc1,14.3,9.0,11.7,1.2,
O=C(Cc1ccccc1)OCC(=O)c1ccccc1,-80.1*,1.5,-6.2,-1.6,JMH597 growth=18.6;BB721 lum counter=96.0*;BB721 growth rt=3.3;AI-2 QS JMH597=97.5*
SMILES,AI-2 QS modul,NTR1 agonist,MC4R antagonist,MC4R ag barr,others
Cc1cc(/C=C2/C(=O)NC(=O)N(Cc3ccco3)C2=O)c(C)n1-c1ccccc1,11.8,85.8*,6.7,4.5,NTR1 ag confirm=2.5
CC(C)c1ccc(N2C(=O)NC(=O)/C(=C\C=C\c3ccco3)C2=O)cc1,28.6,41.7*,·,·,NTR1 ag confirm=52.5*
C[C@]12CCC(=O)C=C1C=CC1C2CC[C@@]2(C)C1CC[C@@H]2O (stereo partly specified),·,·,-2.6,-1.3,
CCOc1cccc(CNCCc2c(C)[nH]c3ccc(OC(F)(F)F)cc23)c1O,9.3,35.7,8.5,16.9*,
CCCNC(=O)N1[C@H]2CC[C@@H]1C(C(=O)OC)=C(c1ccc(F)cc1F)C2,·,0.3,6.8,1.0,
O=C(O)COc1cc(Cl)c(Cl)cc1Cl,·,·,13.7,-0.5,
C[C@@H]1O[C@@H](O[C@@H]2C=C3CCC4C(CC[C@]5(C)[C@@H](c6ccc(=O)oc6)CC[C@]45O)[C@@]3(C)CC2)[C@H](O)[C@H](O)[C@H]1O (stereo partly specified),·,-1.1,3.2,25.3*,
CS(=O)(=O)c1ccc(C2=C(CNC(=O)c3cccnc3)[C@H]3CC[C@@H](C2)N3Cc2ccco2)cc1,·,·,9.8,-0.8,
C[C@@H]1O[C@@H](O[C@H]2C[C@@H](O)[C@]3(CO)[C@H]4[C@H](O)C[C@]5(C)[C@@H](C6COC(=O)C6)CC[C@]5(O)[C@@H]4CC[C@]3(O)C2)[C@H](O)[C@H](O)[C@H]1O (stereo partly specified),21.3,0.9,6.3,23.9*,
CN1CCN(C(=O)COc2ccc(S(=O)(=O)NC3CCCCC3)cc2Cl)CC1,9.0,0.7,-2.7,-3.4,
Cc1cc(C)cc(N2C(=O)NC(=O)/C(=C\c3cccn3-c3ccc(Cl)cc3)C2=O)c1,26.8,49.7*,5.2,3.6,
O=C(O)C1C2c3ccccc3C(O)C1(C(=O)O)c1ccccc12 (stereo unspecified),·,·,4.4,-1.0,
Clc1cccc(NC2=NCCS2)c1,·,·,2.0,-0.5,
O=C1COc2ccc(C(=O)COC(=O)Cc3ccccc3)cc2N1,-90.0*,1.8,13.7,-0.8,JMH597 growth=-6.2;BB721 lum counter=96.4*;BB721 growth rt=-37.4;AI-2 QS JMH597=97.5*
CCOC(=O)C(O)(c1ccc(NC(=S)NC(=O)c2ccc(Cl)cc2Cl)c(C)c1)C(F)(F)F (stereo unspecified),26.0,44.6*,8.2,2.9,NTR1 ag confirm=11.1

# Compound activity: PubChem, several laboratories
